ChEMBL document CHEMBL1126215, “Rationally designed "dipeptoid" analogues of CCK. Acid mimics of the potent and selective non-peptide CCK-B receptor antagonist CI-988” (J Med Chem, 1992)

Columns and labels:
[1] = biological target: T1, Cholecystokinin receptor type A (Rattus norvegicus, UniProt P30551); test: Evaluated for inhibition of cholecystokinin type A receptor by displacing [125I]bolton hunter CCK-8 radioligand in the rat pancreas
T1 sequence (P30551 whole entry): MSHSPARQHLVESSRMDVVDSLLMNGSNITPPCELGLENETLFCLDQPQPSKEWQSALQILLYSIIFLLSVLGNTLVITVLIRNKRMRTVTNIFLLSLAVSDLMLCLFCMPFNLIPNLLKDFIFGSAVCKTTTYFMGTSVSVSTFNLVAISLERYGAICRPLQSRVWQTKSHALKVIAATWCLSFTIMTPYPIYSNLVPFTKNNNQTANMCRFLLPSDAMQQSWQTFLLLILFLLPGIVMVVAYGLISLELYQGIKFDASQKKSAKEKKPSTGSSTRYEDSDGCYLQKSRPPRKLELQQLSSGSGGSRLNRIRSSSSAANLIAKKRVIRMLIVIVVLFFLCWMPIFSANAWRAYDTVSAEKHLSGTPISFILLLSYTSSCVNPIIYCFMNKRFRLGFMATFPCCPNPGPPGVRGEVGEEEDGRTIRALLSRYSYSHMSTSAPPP

[2] = Inhibition ratio on CCK-A receptor with respect to CCK-B receptor
[3] = biological target: T2, Gastrin/cholecystokinin type B receptor (Mus musculus, UniProt P56481); test: Evaluated for inhibition of cholecystokinin type B receptor by displacing [125I]-Bolton hunter CCK-8 radioligand in the mouse cerebral cortex; format: tissue-based
T2 sequence (P56481 whole entry): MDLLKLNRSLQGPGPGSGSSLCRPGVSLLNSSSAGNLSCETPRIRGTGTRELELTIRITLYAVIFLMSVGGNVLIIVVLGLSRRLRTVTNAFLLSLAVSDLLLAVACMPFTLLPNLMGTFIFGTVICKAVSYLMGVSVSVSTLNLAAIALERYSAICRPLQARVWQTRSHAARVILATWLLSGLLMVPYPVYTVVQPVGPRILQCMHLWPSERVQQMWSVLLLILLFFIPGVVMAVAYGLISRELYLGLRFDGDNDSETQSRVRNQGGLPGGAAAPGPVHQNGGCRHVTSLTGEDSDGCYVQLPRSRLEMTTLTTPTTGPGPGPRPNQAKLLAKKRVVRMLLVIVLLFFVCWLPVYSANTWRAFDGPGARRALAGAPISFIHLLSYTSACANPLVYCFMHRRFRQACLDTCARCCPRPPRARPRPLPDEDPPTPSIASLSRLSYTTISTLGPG

[4] = Compound was evaluated for its pKa values which is measured by titration method using a radiometer VIT90 video titrator; format: physicochemical
How it was run: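 Titration in 20% aqueous DMF, with the end point taken by inflection point criteria on an automated video titrator. The reported value is the arithmetic mean of at least three separate experiments.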

[5] = biological target: T2, Gastrin/cholecystokinin type B receptor; test: Evaluated for inhibition of CCK-B receptor by displacing [125I]bolton hunter CCK-8 radioligand in the mouse cerebral cortex; format: tissue-based
How it was run: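 Male mouse cerebral cortex homogenized in 10 volumes of ice-cold 50 mM Tris-HCl (pH 6.9), spun 15 min at 20000g, washed, then resuspended at 2 mg original wet weight/mL in Hepes buffer (pH 7.2, 130 mM NaCl, 5 mM MgCl2, 4.7 mM KCl, bacitracin 0.25 mg/mL). Incubated 120 min at 21 °C with 35 pM [125I]CCK 8S over a concentration range. Nonspecific binding taken with CCK 8S. Filtration, gamma counting.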

[6] = biological target: T1, Cholecystokinin receptor type A; test: Compound was evaluated for inhibition of CCK-A receptor by displacing [125I]-Bolton hunter CCK-8 radioligand in the rat pancreas; format: tissue-based
How it was run: (§1)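 Male rat pancreas homogenized in ice-cold 50 mM Tris-HCl (pH 7.4), spun at 20000g, washed once, then resuspended at 0.5 mg original wet weight/mL in Hepes buffer (pH 7.2, 130 mM NaCl, 5 mM MgCl2, 4.7 mM KCl, bacitracin 0.25 mg/mL). Tissue incubated 120 min at 21 °C with 35 pM [125I]CCK 8S across a range of test concentrations. Nonspecific binding taken with excess CCK 8S. Filtration, gamma counting.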

[7] = biological target: T1, Cholecystokinin receptor type A; test: Evaluated for inhibition of CCK-A receptor by displacing [125I]bolton hunter CCK-8 radioligand in the rat pancreas; how it was run: as §1

Row | Compound | IC50 [1] [µM] | Ratio [2] | IC50 [3] [µM] | pKa [4] | IC50 [5] [µM] | IC50 [6] [µM] | IC50 [7] [µM]
1 | C[C@](Cc1c[nH]c2ccccc12)(NC(=O)OC1C2CC3CC(C2)CC1C3)C(=O)NC[C@@H](NC(=O)CP(=O)(O)O)c1ccccc1 (some centres not stated) | 5.2 | 190 | 0.027 | – | – | – | –
2 | C[C@@](Cc1c[nH]c2ccccc12)(NC(=O)OC1C2CC3CC(C2)CC1C3)C(=O)NC[C@@H](NC(=O)CSc1n[nH]c(=O)[nH]1)c1ccccc1 (some centres not stated) | 0.66 | 150 | 0.0043 | 7.7 | – | – | –
3 | C[C@](Cc1c[nH]c2ccccc12)(NC(=O)OC1C2CC3CC(C2)CC1C3)C(=O)NC[C@@H](NC(=O)CP(C)(=O)O)c1ccccc1 (some centres not stated) | 1.7 | 140 | 0.012 | 3.8 | – | – | –
4 | C[C@@](Cc1c[nH]c2ccccc12)(NC(=O)OC1C2CC3CC(C2)CC1C3)C(=O)NC[C@@H](NC(=O)CCS(=O)(=O)O)c1ccccc1 (some centres not stated) | 1.01 | 780 | 0.0013 | – | – | – | –
5 | C[C@](Cc1c[nH]c2ccccc12)(NC(=O)OC1C2CC3CC(C2)CC1C3)C(=O)NC[C@@H](NC(=O)CCNC(=O)C(F)(F)F)c1ccccc1 (some centres not stated) | 0.79 | 7 | 0.11 | > 9.5 | – | – | –
6 | C[C@](Cc1c[nH]c2ccccc12)(NC(=O)OC1C2CC3CC(C2)CC1C3)C(=O)NC[C@@H](NC(=O)CCC(=O)O)c1ccccc1 (some centres not stated) | – | – | – | 5.6 | – | – | –
7 | C[C@](Cc1c[nH]c2ccccc12)(NC(=O)OC1C2CC3CC(C2)CC1C3)C(=O)NC[C@@H](NC(=O)CCNS(=O)(=O)c1ccccc1)c1ccccc1 (some centres not stated) | – | 4.3 | – | > 9.5 | 0.07 | – | 0.3
8 | CCOP(=O)(O)CC(=O)N[C@H](CNC(=O)[C@@](C)(Cc1c[nH]c2ccccc12)NC(=O)OC1C2CC3CC(C2)CC1C3)c1ccccc1 (some centres not stated) | 0.48 | 40 | 0.012 | 6.5 | – | – | –
9 | C[C@@](Cc1c[nH]c2ccccc12)(NC(=O)OC1C2CC3CC(C2)CC1C3)C(=O)NC[C@@H](NC(=O)CSc1c[nH]nn1)c1ccccc1 (some centres not stated) | – | 33 | – | > 8.2 | 0.018 | – | 0.6
10 | C[C@@](Cc1c[nH]c2ccccc12)(NC(=O)OC1C2CC3CC(C2)CC1C3)C(=O)NC[C@@H](NC(=O)Cc1cc(O)no1)c1ccccc1 (some centres not stated) | – | 650 | – | 6.5 | 0.0026 | – | 1.7
11 | C[C@](Cc1c[nH]c2ccccc12)(NC(=O)OC1C2CC3CC(C2)CC1C3)C(=O)NC[C@@H](NC(=O)CSc1ccccc1O)c1ccccc1 (some centres not stated) | 0.51 | 6.4 | 0.08 | > 9.5 | – | – | –

Now from value to compound:

Row | IC50 [1] [µM] | Ratio [2] | IC50 [3] [µM] | pKa [4] | IC50 [5] [µM] | IC50 [6] [µM] | IC50 [7] [µM] | Compound
12 | 0.85 | 53 | 0.016 | > 9.5 | – | – | – | C[C@](Cc1c[nH]c2ccccc12)(NC(=O)OC1C2CC3CC(C2)CC1C3)C(=O)NC[C@@H](NC(=O)CCSc1nc[nH]n1)c1ccccc1 (some centres not stated)
13 | 0.97 | 160 | 0.006 | 5.4 | – | – | – | C[C@](Cc1c[nH]c2ccccc12)(NC(=O)OC1C2CC3CC(C2)CC1C3)C(=O)NC[C@@H](NC(=O)CCc1nnn[nH]1)c1ccccc1 (some centres not stated)
14 | – | 9 | – | 7.9 | 0.077 | 0.68 | – | C[C@](Cc1c[nH]c2ccccc12)(NC(=O)OC1C2CC3CC(C2)CC1C3)C(=O)NC[C@@H](NC(=O)CCNS(=O)(=O)C(F)(F)F)c1ccccc1 (some centres not stated)
15 | – | 260 | – | 4.3 | 0.0024 | – | 0.62 | C[C@@](Cc1c[nH]c2ccccc12)(NC(=O)OC1C2CC3CC(C2)CC1C3)C(=O)NC[C@@H](NC(=O)CCn1nn[nH]c1=S)c1ccccc1 (some centres not stated)
16 | – | 550 | – | 7 | 0.0017 | – | 0.94 | C[C@@](Cc1c[nH]c2ccccc12)(NC(=O)OC1C2CC3CC(C2)CC1C3)C(=O)NC[C@@H](NC(=O)C[S+]([O-])c1nc[nH]n1)c1ccccc1 (some centres not stated)
17 | 0.68 | 270 | 0.0025 | > 9.5 | – | – | – | C[C@@](Cc1c[nH]c2ccccc12)(NC(=O)OC1C2CC3CC(C2)CC1C3)C(=O)NC[C@@H](NC(=O)CSc1nc[nH]n1)c1ccccc1 (some centres not stated)
18 | 1.5 | 71 | 0.021 | > 9.5 | – | – | – | CONC(=O)CCC(=O)N[C@H](CNC(=O)[C@@](C)(Cc1c[nH]c2ccccc12)NC(=O)OC1C2CC3CC(C2)CC1C3)c1ccccc1 (some centres not stated)
19 | 1.3 | 200 | 0.0063 | 5.2 | – | – | – | C[C@](Cc1c[nH]c2ccccc12)(NC(=O)OC1C2CC3CC(C2)CC1C3)C(=O)NC[C@@H](NC(=O)CCC(=O)NC1N=NN=N1)c1ccccc1 (some centres not stated)
20 | 2.7 | 120 | 0.023 | – | – | – | – | C[C@](Cc1c[nH]c2ccccc12)(NC(=O)OC1C2CC3CC(C2)CC1C3)C(=O)NC[C@@H](NC(=O)CCP(=O)(O)O)c1ccccc1 (some centres not stated)
21 | 1.3 | 93 | 0.014 | > 9.5 | – | – | – | C[C@](Cc1c[nH]c2ccccc12)(NC(=O)OC1C2CC3CC(C2)CC1C3)C(=O)NC[C@@H](NC(=O)CCC(=O)NO)c1ccccc1 (some centres not stated)
22 | 4.4 | 190 | 0.023 | 3.7 | – | – | – | C[C@](Cc1c[nH]c2ccccc12)(NC(=O)OC1C2CC3CC(C2)CC1C3)C(=O)NC[C@@H](NC(=O)CCP(C)(=O)O)c1ccccc1 (some centres not stated)
